ChEMBL document CHEMBL4130366, “Design, synthesis and antiproliferative activity of thiazolo[5,4-d]pyrimidine derivatives through the atom replacement strategy” (Eur J Med Chem, 2017)
Calls of active or inactive are those of the source. The calls are words filed in the database; no cut-off is given here.

Experiments:
MGC-803 = experiment: Antiproliferative activity against human MGC803 cells after 72 hrs by MTT assay; format: functional, cell-based; details: MGC-803, 72 h
Summary of the method: (§1)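 Cells in exponential growth plated at 3,000 per well, left 24 h, then medium replaced with fresh medium carrying a range of compound concentrations; 72 h exposure, MTT read at 570 nm.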

HGC-27 [1] = experiment: Antiproliferative activity against human HGC27 cells after 72 hrs by MTT assay; format: functional, cell-based; details: HGC-27, 72 h; summary of the method: as §1
MCF7 = experiment: Antiproliferative activity against human MCF7 cells after 72 hrs by MTT assay; format: functional, cell-based; details: MCF7, 72 h; summary of the method: as §1
ECa-109 cell line = experiment: Antiproliferative activity against human EC109 cells after 72 hrs by MTT assay; format: functional, cell-based; details: ECa-109, 72 h; summary of the method: as §1
GES1 = experiment: Cytotoxicity against human GES-1 cells assessed as reduction in cell viability after 72 hrs by MTT assay; format: cell-based; details: GES1, 72 h
Summary of the method: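 Normal human gastric epithelial cells in exponential growth seeded at 3,000 cells/well, allowed 24 h, then medium replaced with fresh medium containing a range of compound concentrations. Exposure 72 h, then MTT, viability read at 570 nm.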

[2] = Selectivity index, ratio of IC50 for human GES-1 cells to IC50 for human HGC27 cells; format: toxicity; details: GES-1 cells and HGC27 cells, read-out: Ratio IC50
Summary of the method: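 GES-1 normal gastric epithelial cells and HGC-27 tested by the same MTT protocol (3,000 cells/well, 24 h attachment, 72 h exposure, 570 nm). SI calculated as IC50(GES-1)/IC50(HGC-27). IC50s are means ± SD of three independent experiments.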

HGC-27 [3] = experiment: Antimigratory activity in human HGC27 cells after 48 hrs by wound healing assay; format: functional, cell-based
Summary of the method: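 HGC-27 grown in 24-well plates, monolayer scratched with a 10 µL pipette tip, then exposed to compound at several concentrations. Wound closure photographed by inverted microscope after the incubation times stated.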

HGC-27 [4] = experiment: Inhibition of colony formation in human HGC27 cells at 4 uM after 9 days by crystal violet staining based assay; format: functional; details: HGC-27, 216 h
Summary of the method: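 HGC-27 seeded at 1000 cells/well, 24 h, then fresh medium with compound for 9 days. PBS washes, 4% paraformaldehyde fixation, 0.1% crystal violet stain. Colonies (>10 cells) counted from images. Inhibition rate = (1 − treated count/control count) × 100%. Triplicate.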

HGC-27 [5] = experiment: Induction of apoptosis in human HGC27 cells assessed as cell rounding at 2 to 5 uM after 24 hrs by Hoechst 33258 staining-based fluorescence microscopy; format: functional
Summary of the method: (§2)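 HGC-27 at 2×10⁵/well attached overnight, exposed to compound at several concentrations for 24 h, then stained with Hoechst 33258 for 30 min in the dark. Morphology scored by fluorescence microscopy.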

HGC-27 [6] = experiment: Induction of apoptosis in human HGC27 cells assessed as chromatin shrinkage at 2 to 5 uM after 24 hrs by Hoechst 33258 staining-based fluorescence microscopy; format: functional, cell-based; summary of the method: as §2
HGC-27 [7] = experiment: Induction of apoptosis in human HGC27 cells assessed as formation of apoptotic bodies at 2 to 5 uM after 24 hrs by Hoechst 33258 staining-based fluorescence microscopy; format: functional, cell-based; summary of the method: as §2
HGC-27 [8] = experiment: Induction of apoptosis in human HGC27 cells after 24 hrs by Annexin-V-FITC/propidium iodide-double staining based flow cytometry; format: functional, cell-based
HGC-27 [9] = experiment: Induction of apoptosis in human HGC27 cells assessed as apoptotic cells at 1 uM after 24 hrs by Annexin-V-FITC/propidium iodide-double staining based flow cytometry (reference value: 1.8%); format: functional
HGC-27 [10] = experiment: Induction of apoptosis in human HGC27 cells assessed as apoptotic cells at 2 uM after 24 hrs by Annexin-V-FITC/propidium iodide-double staining based flow cytometry (reference value: 1.8%); format: functional
HGC-27 [11] = experiment: Induction of apoptosis in human HGC27 cells assessed as apoptotic cells at 5 uM after 24 hrs by Annexin-V-FITC/propidium iodide-double staining based flow cytometry (reference value: 1.8%); format: functional
HGC-27 [12] = experiment: Induction of apoptosis in human HGC27 cells assessed as increase in Bax expression after 24 hrs by Western blot analysis; format: functional, cell-based
Summary of the method: (§3)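 HGC-27 exposed to compound at several concentrations for 24 h, lysed in RIPA with protease inhibitors for 30 min, spun at 12,000 rpm for 10 min at 4 °C. Protein measured by BCA, run on SDS-PAGE, transferred to nitrocellulose. Blocked with 5% skim milk for 2 h, primary antibodies overnight at 4 °C, secondary 1:5000 for 2 h, ECL detection.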

HGC-27 [13] = experiment: Induction of apoptosis in human HGC27 cells assessed as decrease in Bcl2 expression up to 5 uM after 24 hrs by Western blot analysis; format: functional, cell-based; summary of the method: as §3
HGC-27 [14] = experiment: Induction of apoptosis in human HGC27 cells assessed as increase in cleaved caspase 3 expression after 24 hrs by Western blot analysis; format: functional, cell-based; summary of the method: as §3
HGC-27 [15] = experiment: Induction of apoptosis in human HGC27 cells assessed as increase in cleaved caspase 9 expression after 24 hrs by Western blot analysis; format: functional, cell-based; summary of the method: as §3

Row | Structure (SMILES) | IC50 (MGC-803) | IC50 (HGC-27 [1]) | IC50 (MCF7) | IC50 (ECa-109 cell line) | further results
1 | CCCSc1nc(Sc2nnnn2CCN(C)C)c2nc(Nc3ccccc3)sc2n1 | 18.5 µM | 6.51 µM | 14.5 µM | > 64 µM | 
2 | CCCSc1nc(Sc2nnc(N)s2)c2nc(Nc3ccccc3)sc2n1 | 12.8 µM | > 64 µM | > 64 µM | > 64 µM | 
3 | CCCSc1nc(Sc2nncs2)c2nc(Nc3ccccc3)sc2n1 | 10.7 µM | 5.07 µM | 8.55 µM | > 64 µM | 
4 | Cc1ccc(Sc2nc(SCc3ccccc3)nc3sc(Nc4ccccc4)nc23)cc1 | 12.2 µM | 1.22 µM | 8.55 µM | 2.69 µM | IC50 (GES1): 29.4 µM; selectivity ratio [2]: 24.1; Activity (HGC-27 [3]): Dose-dependent effect; inhibition at 4 µM (HGC-27 [4]): 79%; Activity (HGC-27 [5]): Active; Activity (HGC-27 [6]): Active; Activity (HGC-27 [7]): Active; Activity (HGC-27 [8]): Dose-dependent effect; Activity (HGC-27 [9]): 10.01%; Activity (HGC-27 [10]): 31.8%; Activity (HGC-27 [11]): 67.9%; Activity (HGC-27 [12]): Dose-dependent effect; Activity (HGC-27 [13]): Active; Activity (HGC-27 [14]): Dose-dependent effect; Activity (HGC-27 [15]): Dose-dependent effect
5 | CCCSc1nc(Sc2ccc(C)cc2)c2nc(Nc3ccccn3)sc2n1 | > 64 µM | 7.28 µM | 34.2 µM | > 64 µM | 
6 | CCCSc1nc(Sc2nccs2)c2nc(Nc3ccccc3)sc2n1 | 23.4 µM | 2.21 µM | > 64 µM | > 64 µM | 
7 | CCCSc1nc(Sc2nc3ccccc3s2)c2nc(Nc3ccccc3)sc2n1 | 14.2 µM | 12.2 µM | > 64 µM | 24.3 µM | 
8 | O=c1[nH]cc(F)c(=O)[nH]1 [FLUOROURACIL] |  | 11 µM | 7.21 µM | 5.01 µM | IC50 (GES1): 8.59 µM
9 | CCCSc1nc(Sc2nncs2)c2nc(Nc3cccc4ccccc34)sc2n1 | > 64 µM | 22.7 µM | > 64 µM | > 64 µM | 
10 | CCCSc1nc(Sc2ccc(C)cc2)c2nc(Nc3cc(OC)c(OC)c(OC)c3)sc2n1 | > 64 µM | 6.03 µM | > 64 µM | 23.9 µM | 
11 | CCCSc1nc(Sc2ccc(Cl)cc2)c2nc(Nc3ccccc3)sc2n1 | 9.33 µM | 8.87 µM | 44.2 µM | 19.6 µM | 
12 | CCCSc1nc(Sc2nccn2C)c2nc(Nc3ccccc3)sc2n1 | 30 µM | 4.03 µM | > 64 µM | > 64 µM | 
13 | c1ccc(CSc2nc(Sc3nncs3)c3nc(Nc4ccccc4)sc3n2)cc1 | > 64 µM | 18.9 µM | 38.7 µM | 10.6 µM | 
14 | CCCSc1nc(Sc2ncccn2)c2nc(Nc3ccccc3)sc2n1 | 9.82 µM | 9.55 µM | 13.2 µM | 49.6 µM | 
15 | CCCSc1nc(Sc2nncs2)c2nc(Nc3ccccn3)sc2n1 | 10.2 µM | 18.2 µM | 11.6 µM | > 64 µM | 
16 | CCCSc1nc(Sc2ccc(C)cc2)c2nc(Nc3ccccc3)sc2n1 | 4.73 µM | 4.65 µM | > 64 µM | 25 µM | 
17 | CCCSc1nc(Sc2ccc(C)cc2)c2nc(Nc3cccc4ccccc34)sc2n1 | 46.2 µM | > 64 µM | > 64 µM | > 64 µM | 
18 | CCCSc1nc(Sc2ncccn2)c2nc(Nc3ccccn3)sc2n1 | 11.2 µM | 12.2 µM | > 64 µM | > 64 µM | 
